Results from ChEMBL document CHEMBL1122702, “Radiohalogen-labeled imaging agents. 3. Compounds for measurement of brain blood flow by emission tomography” (J Med Chem, 1984).

Experiments:
Format in all cases: ADME, organism-based
Rattus norvegicus [1] = species on record: Rattus norvegicus; test: The distribution of the 131 I-labeled compound at 30 min was evaluated in rat liver as Percent of injected dose in the total organ; settings: in vivo, 0.5 h
In short: (§1)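 Male Sprague-Dawley rats (200–300 g, free access to food and water), lightly ether-anesthetized and restrained, received a 0.2 mL saline tail-vein bolus of 10–20 μCi 131I-labeled compound. They were decapitated at the stated time, and organs were excised, weighed and gamma-counted. Percent injected dose was determined against a calibrated external standard made by serial dilution of the injectate. n = 1–4 rats.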

Rattus norvegicus [2] = species on record: Rattus norvegicus; test: Ratio of distribution of the [131I]-labeled compound at 5 min in rat lung over uptake in blood; settings: other tissue
In short: (§2)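 Male Sprague-Dawley rats (200–300 g, fed ad libitum), ether-anesthetized, got a tail-vein bolus of 0.2 mL saline containing 10–20 μCi 131I compound and were decapitated at the stated time. Organs were weighed and gamma-counted against a serially diluted external standard. Organ/blood ratio was calculated from % dose per gram of organ. Animal numbers per time point were 1–4.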

Rattus norvegicus [3] = species on record: Rattus norvegicus; test: The distribution of the 131 I-labeled compound at 30 min was evaluated in rat brain as Percent of injected dose in the total organ; settings: in vivo, 0.5 h; in short: as §1
Rattus norvegicus [4] = species on record: Rattus norvegicus; test: The distribution of the 131 I-labeled compound at 30 min was evaluated in rat heart as Percent of injected dose per gram in the organ; settings: in vivo, 0.5 h; in short: as §1
Rattus norvegicus [5] = species on record: Rattus norvegicus; test: The distribution of the 131 I-labeled compound at 30 min was evaluated in rat brain as Percent of injected dose per gram in the organ; settings: in vivo, 0.5 h; in short: as §1
Rattus norvegicus [6] = species on record: Rattus norvegicus; test: The distribution of the 131 I-labeled compound at 5 min was evaluated in rat brain as Percent of injected dose per gram in the organ; settings: in vivo; in short: as §1
Rattus norvegicus [7] = species on record: Rattus norvegicus; test: The distribution of the 131 I-labeled compound at 5 min was evaluated in rat blood as Percent of injected dose per gram in the organ; settings: in vivo; in short: as §1
Rattus norvegicus [8] = species on record: Rattus norvegicus; test: The distribution of the 131 I-labeled compound at 5 min was evaluated in rat heart as Percent of injected dose per gram in the organ; settings: in vivo; in short: as §1
Rattus norvegicus [9] = species on record: Rattus norvegicus; test: Ratio of distribution of the [131I]-labeled compound at 5 min in rat heart over uptake in blood; settings: other tissue; in short: as §2
Rattus norvegicus [10] = species on record: Rattus norvegicus; test: The distribution of the 131 I-labeled compound at 5 min was evaluated in rat heart as Percent of injected dose in the total organ; settings: in vivo; in short: as §1
Rattus norvegicus [11] = species on record: Rattus norvegicus; test: Ratio of distribution of the [131I]-labeled compound at 5 min in rat kidney over uptake in blood; settings: other tissue; in short: as §2
Rattus norvegicus [12] = species on record: Rattus norvegicus; test: The distribution of the 131 I-labeled compound at 5 min was evaluated in rat kidney as Percent of injected dose in the total organ; settings: in vivo; in short: as §1
Rattus norvegicus [13] = species on record: Rattus norvegicus; test: The distribution of the 131 I-labeled compound at 5 min was evaluated in rat liver as Percent of injected dose per gram in the organ; settings: in vivo; in short: as §1
Rattus norvegicus [14] = species on record: Rattus norvegicus; test: The distribution of the 131 I-labeled compound at 5 min was evaluated in rat brain as Percent of injected dose in the total organ; settings: in vivo; in short: as §1
Rattus norvegicus [15] = species on record: Rattus norvegicus; test: The distribution of the 131 I-labeled compound at 30 min was evaluated in rat liver as Percent of injected dose per gram in the organ; settings: in vivo, 0.5 h; in short: as §1
Rattus norvegicus [16] = species on record: Rattus norvegicus; test: Ratio of distribution of the [131I]-labeled compound at 30 min in rat lung over uptake in blood; settings: other tissue, 0.5 h; in short: as §2
Rattus norvegicus [17] = species on record: Rattus norvegicus; test: The distribution of the 131 I-labeled compound at 5 min was evaluated in rat kidney as Percent of injected dose per gram in the organ; settings: in vivo; in short: as §1
Rattus norvegicus [18] = species on record: Rattus norvegicus; test: The distribution of the 131 I-labeled compound at 5 min was evaluated in rat liver as Percent of injected dose in the total organ; settings: in vivo; in short: as §1
Rattus norvegicus [19] = species on record: Rattus norvegicus; test: The distribution of the 131 I-labeled compound at 5 min was evaluated in rat lung as Percent of injected dose per gram in the organ; settings: in vivo; in short: as §1
Rattus norvegicus [20] = species on record: Rattus norvegicus; test: Ratio of distribution of the [131I]-labeled compound at 30 min in rat brain over uptake in blood; settings: 0.5 h; in short: as §2
Rattus norvegicus [21] = species on record: Rattus norvegicus; test: The distribution of the 131 I-labeled compound at 30 min was evaluated in rat kidney as Percent of injected dose per gram in the organ; settings: in vivo, 0.5 h; in short: as §1
Rattus norvegicus [22] = species on record: Rattus norvegicus; test: The distribution of the 131 I-labeled compound at 30 min was evaluated in rat heart as Percent of injected dose in the total organ; settings: in vivo, 0.5 h; in short: as §1
Rattus norvegicus [23] = species on record: Rattus norvegicus; test: The distribution of the 131 I-labeled compound at 30 min was evaluated in rat blood as Percent of injected dose per gram in the organ; settings: in vivo, 0.5 h; in short: as §1
Rattus norvegicus [24] = species on record: Rattus norvegicus; test: Ratio of distribution of the [131I]-labeled compound at 5 min in rat liver over uptake in blood; settings: other tissue; in short: as §2
Rattus norvegicus [25] = species on record: Rattus norvegicus; test: The distribution of the 131 I-labeled compound at 30 min was evaluated in rat kidney as Percent of injected dose in the total organ; settings: in vivo, 0.5 h; in short: as §1
Rattus norvegicus [26] = species on record: Rattus norvegicus; test: Ratio of distribution of the [131I]-labeled compound at 30 min in rat liver over uptake in blood; settings: other tissue, 0.5 h; in short: as §2
Rattus norvegicus [27] = species on record: Rattus norvegicus; test: The distribution of the 131 I-labeled compound at 30 min was evaluated in rat lung as Percent of injected dose per gram in the organ; settings: in vivo, 0.5 h; in short: as §1
Rattus norvegicus [28] = species on record: Rattus norvegicus; test: Ratio of distribution of the [131I]-labeled compound at 30 min in rat kidney over uptake in blood; settings: other tissue, 0.5 h; in short: as §2
Rattus norvegicus [29] = species on record: Rattus norvegicus; test: Ratio of distribution of the [131I]-labeled compound at 30 min in rat heart over uptake in blood; settings: other tissue, 0.5 h; in short: as §2
Rattus norvegicus [30] = species on record: Rattus norvegicus; test: Ratio of distribution of the [131I]-labeled compound at 5 min in rat brain over uptake in blood; in short: as §2

COc1cc(CC(C)N(C)C(C)C)c(OC)cc1I (stereo not given)
Dose (Rattus norvegicus [1]): 4.6%
Ratio (Rattus norvegicus [2]): 1.1
Dose (Rattus norvegicus [3]): 0.1%
Dose (Rattus norvegicus [4]): 0.19%
Dose (Rattus norvegicus [5]): 0.05%
Dose (Rattus norvegicus [6]): 0.12%
Dose (Rattus norvegicus [7]): 0.5%
Dose (Rattus norvegicus [8]): 0.34%
Ratio (Rattus norvegicus [9]): 0.68
Dose (Rattus norvegicus [10]): 0.39%
Ratio (Rattus norvegicus [11]): 1.1
Dose (Rattus norvegicus [12]): 1.5%
Dose (Rattus norvegicus [13]): 0.76%
Dose (Rattus norvegicus [14]): 0.23%
Dose (Rattus norvegicus [15]): 0.32%
Ratio (Rattus norvegicus [16]): 0.72
Dose (Rattus norvegicus [17]): 0.53%
Dose (Rattus norvegicus [18]): 10%
Dose (Rattus norvegicus [19]): 0.53%
Ratio (Rattus norvegicus [20]): 0.09
Dose (Rattus norvegicus [21]): 0.38%
Dose (Rattus norvegicus [22]): 0.24%
Dose (Rattus norvegicus [23]): 0.53%
Ratio (Rattus norvegicus [24]): 1.6
Dose (Rattus norvegicus [25]): 1.1%
Ratio (Rattus norvegicus [26]): 0.6
Dose (Rattus norvegicus [27]): 0.38%
Ratio (Rattus norvegicus [28]): 0.72
Ratio (Rattus norvegicus [29]): 0.36
Ratio (Rattus norvegicus [30]): 0.24

COc1cc(CC(C)N)c(OC)cc1I (stereo not given)
Dose (Rattus norvegicus [1]): 10%
Ratio (Rattus norvegicus [2]): 47
Dose (Rattus norvegicus [3]): 0.76%
Dose (Rattus norvegicus [4]): 0.29%
Dose (Rattus norvegicus [5]): 0.4%
Dose (Rattus norvegicus [6]): 0.34%
Dose (Rattus norvegicus [7]): 0.07%
Dose (Rattus norvegicus [8]): 0.86%
Ratio (Rattus norvegicus [9]): 12
Dose (Rattus norvegicus [10]): 0.92%
Ratio (Rattus norvegicus [11]): 17
Dose (Rattus norvegicus [12]): 3.2%
Dose (Rattus norvegicus [13]): 0.83%
Dose (Rattus norvegicus [14]): 0.64%
Dose (Rattus norvegicus [15]): 0.8%
Ratio (Rattus norvegicus [16]): 46
Dose (Rattus norvegicus [17]): 1.2%
Dose (Rattus norvegicus [18]): 5.6%
Dose (Rattus norvegicus [19]): 3.3%
Ratio (Rattus norvegicus [20]): 6.7
Dose (Rattus norvegicus [21]): 1.1%
Dose (Rattus norvegicus [22]): 0.32%
Dose (Rattus norvegicus [23]): 0.06%
Ratio (Rattus norvegicus [24]): 12
Dose (Rattus norvegicus [25]): 2.8%
Ratio (Rattus norvegicus [26]): 13
Dose (Rattus norvegicus [27]): 2.8%
Ratio (Rattus norvegicus [28]): 18
Ratio (Rattus norvegicus [29]): 14
Ratio (Rattus norvegicus [30]): 4.7

COc1cc(CC(C)N(C)Cc2ccccc2)c(OC)cc1I (stereo not given)
Dose (Rattus norvegicus [1]): 7.6%
Ratio (Rattus norvegicus [2]): 6.3
Dose (Rattus norvegicus [3]): 0.1%
Dose (Rattus norvegicus [4]): 0.19%
Dose (Rattus norvegicus [5]): 0.05%
Dose (Rattus norvegicus [6]): 0.15%
Dose (Rattus norvegicus [7]): 0.12%
Dose (Rattus norvegicus [8]): 1.1%
Ratio (Rattus norvegicus [9]): 9.2
Dose (Rattus norvegicus [10]): 1.2%
Ratio (Rattus norvegicus [11]): 5.3
Dose (Rattus norvegicus [12]): 1.8%
Dose (Rattus norvegicus [13]): 0.8%
Dose (Rattus norvegicus [14]): 0.29%
Dose (Rattus norvegicus [15]): 0.62%
Ratio (Rattus norvegicus [16]): 7.8
Dose (Rattus norvegicus [17]): 0.63%
Dose (Rattus norvegicus [18]): 12%
Dose (Rattus norvegicus [19]): 0.75%
Ratio (Rattus norvegicus [20]): 0.09
Dose (Rattus norvegicus [21]): 0.52%
Dose (Rattus norvegicus [22]): 0.21%
Dose (Rattus norvegicus [23]): 0.09%
Ratio (Rattus norvegicus [24]): 6.7
Dose (Rattus norvegicus [25]): 1.3%
Ratio (Rattus norvegicus [26]): 6.9
Dose (Rattus norvegicus [27]): 0.7%
Ratio (Rattus norvegicus [28]): 5.8
Ratio (Rattus norvegicus [29]): 2.1
Ratio (Rattus norvegicus [30]): 1.3

COc1cc(CC(C)NCC2CC2)c(OC)cc1I (stereo not given)
Dose (Rattus norvegicus [1]): 8.9%
Ratio (Rattus norvegicus [2]): 65
Dose (Rattus norvegicus [3]): 0.35%
Dose (Rattus norvegicus [4]): 0.3%
Dose (Rattus norvegicus [5]): 0.19%
Dose (Rattus norvegicus [6]): 0.33%
Dose (Rattus norvegicus [7]): 0.12%
Dose (Rattus norvegicus [8]): 0.91%
Ratio (Rattus norvegicus [9]): 7.6
Dose (Rattus norvegicus [10]): 0.71%
Ratio (Rattus norvegicus [11]): 9.2
Dose (Rattus norvegicus [12]): 2%
Dose (Rattus norvegicus [13]): 0.55%
Dose (Rattus norvegicus [14]): 0.62%
Dose (Rattus norvegicus [15]): 0.97%
Ratio (Rattus norvegicus [16]): 26
Dose (Rattus norvegicus [17]): 1.1%
Dose (Rattus norvegicus [18]): 3.9%
Dose (Rattus norvegicus [19]): 7.8%
Ratio (Rattus norvegicus [20]): 2.1
Dose (Rattus norvegicus [21]): 0.77%
Dose (Rattus norvegicus [22]): 0.23%
Dose (Rattus norvegicus [23]): 0.09%
Ratio (Rattus norvegicus [24]): 4.5
Dose (Rattus norvegicus [25]): 1.7%
Ratio (Rattus norvegicus [26]): 11
Dose (Rattus norvegicus [27]): 2.4%
Ratio (Rattus norvegicus [28]): 8.6
Ratio (Rattus norvegicus [29]): 3.3
Ratio (Rattus norvegicus [30]): 2.8
